Test results from ChEMBL document CHEMBL1165943, “Design and synthesis of new anticancer pyrimidines with multiple-kinase inhibitory effect” (Bioorg Med Chem, 2010).

Legend:
[1] = target: RAC-alpha serine/threonine-protein kinase (Homo sapiens) (UniProt P31749); experiment: Inhibition of AKT1 at 10 uM by HotSpot assay
[2] = target: BDNF/NT-3 growth factors receptor (Homo sapiens) (UniProt Q16620); experiment: Inhibition of NTRK2 at 10 uM by HotSpot assay
[3] = target: Rho-associated protein kinase 1 (Homo sapiens) (UniProt Q13464); experiment: Inhibition of ROCK1 at 10 uM by HotSpot assay
Chain of Rho-associated protein kinase 1 (Homo sapiens) (Q13464 2-1354 limits assumed): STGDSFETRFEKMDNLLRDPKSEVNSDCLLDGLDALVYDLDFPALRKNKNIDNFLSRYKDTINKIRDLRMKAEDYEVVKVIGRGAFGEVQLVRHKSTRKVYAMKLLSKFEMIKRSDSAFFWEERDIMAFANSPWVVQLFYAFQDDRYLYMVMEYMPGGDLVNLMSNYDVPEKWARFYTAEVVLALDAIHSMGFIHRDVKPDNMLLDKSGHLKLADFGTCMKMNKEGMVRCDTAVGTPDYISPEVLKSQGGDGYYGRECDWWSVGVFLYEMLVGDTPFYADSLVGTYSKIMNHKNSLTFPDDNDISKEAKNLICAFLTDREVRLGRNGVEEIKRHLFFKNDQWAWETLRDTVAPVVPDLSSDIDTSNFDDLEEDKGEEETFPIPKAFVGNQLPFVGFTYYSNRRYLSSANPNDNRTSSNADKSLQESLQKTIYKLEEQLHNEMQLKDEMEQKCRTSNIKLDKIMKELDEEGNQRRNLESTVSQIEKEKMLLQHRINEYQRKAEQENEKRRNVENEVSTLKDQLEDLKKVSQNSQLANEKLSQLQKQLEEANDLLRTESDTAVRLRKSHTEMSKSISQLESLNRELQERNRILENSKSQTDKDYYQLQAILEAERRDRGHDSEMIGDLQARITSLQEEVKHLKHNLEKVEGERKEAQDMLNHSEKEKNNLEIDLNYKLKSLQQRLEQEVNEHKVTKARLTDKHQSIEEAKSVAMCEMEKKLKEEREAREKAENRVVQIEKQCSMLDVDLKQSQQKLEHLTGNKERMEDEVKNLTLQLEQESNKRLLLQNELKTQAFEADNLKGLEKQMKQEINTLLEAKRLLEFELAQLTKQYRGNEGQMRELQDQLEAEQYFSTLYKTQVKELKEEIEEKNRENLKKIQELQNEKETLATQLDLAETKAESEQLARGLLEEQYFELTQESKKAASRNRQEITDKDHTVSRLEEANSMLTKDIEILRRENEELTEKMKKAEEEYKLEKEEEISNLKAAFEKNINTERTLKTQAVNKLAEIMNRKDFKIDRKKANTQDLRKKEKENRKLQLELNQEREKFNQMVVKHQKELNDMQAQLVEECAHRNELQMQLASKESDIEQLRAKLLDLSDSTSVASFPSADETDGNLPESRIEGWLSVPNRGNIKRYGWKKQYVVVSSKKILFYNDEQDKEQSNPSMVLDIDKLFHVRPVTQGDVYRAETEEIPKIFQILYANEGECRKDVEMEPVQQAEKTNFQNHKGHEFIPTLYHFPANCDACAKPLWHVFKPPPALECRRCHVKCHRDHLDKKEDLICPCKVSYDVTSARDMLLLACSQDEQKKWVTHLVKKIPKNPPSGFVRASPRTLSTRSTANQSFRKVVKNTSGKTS

[4] = target: Fibroblast growth factor receptor 1 (Homo sapiens) (UniProt P11362); experiment: Inhibition of FGFR1 at 10 uM by HotSpot assay
[5] = target: Mast/stem cell growth factor receptor Kit (Homo sapiens) (UniProt P10721); experiment: Inhibition of c-Kit at 10 uM by HotSpot assay
Chain of Mast/stem cell growth factor receptor Kit (Homo sapiens) (P10721 whole entry): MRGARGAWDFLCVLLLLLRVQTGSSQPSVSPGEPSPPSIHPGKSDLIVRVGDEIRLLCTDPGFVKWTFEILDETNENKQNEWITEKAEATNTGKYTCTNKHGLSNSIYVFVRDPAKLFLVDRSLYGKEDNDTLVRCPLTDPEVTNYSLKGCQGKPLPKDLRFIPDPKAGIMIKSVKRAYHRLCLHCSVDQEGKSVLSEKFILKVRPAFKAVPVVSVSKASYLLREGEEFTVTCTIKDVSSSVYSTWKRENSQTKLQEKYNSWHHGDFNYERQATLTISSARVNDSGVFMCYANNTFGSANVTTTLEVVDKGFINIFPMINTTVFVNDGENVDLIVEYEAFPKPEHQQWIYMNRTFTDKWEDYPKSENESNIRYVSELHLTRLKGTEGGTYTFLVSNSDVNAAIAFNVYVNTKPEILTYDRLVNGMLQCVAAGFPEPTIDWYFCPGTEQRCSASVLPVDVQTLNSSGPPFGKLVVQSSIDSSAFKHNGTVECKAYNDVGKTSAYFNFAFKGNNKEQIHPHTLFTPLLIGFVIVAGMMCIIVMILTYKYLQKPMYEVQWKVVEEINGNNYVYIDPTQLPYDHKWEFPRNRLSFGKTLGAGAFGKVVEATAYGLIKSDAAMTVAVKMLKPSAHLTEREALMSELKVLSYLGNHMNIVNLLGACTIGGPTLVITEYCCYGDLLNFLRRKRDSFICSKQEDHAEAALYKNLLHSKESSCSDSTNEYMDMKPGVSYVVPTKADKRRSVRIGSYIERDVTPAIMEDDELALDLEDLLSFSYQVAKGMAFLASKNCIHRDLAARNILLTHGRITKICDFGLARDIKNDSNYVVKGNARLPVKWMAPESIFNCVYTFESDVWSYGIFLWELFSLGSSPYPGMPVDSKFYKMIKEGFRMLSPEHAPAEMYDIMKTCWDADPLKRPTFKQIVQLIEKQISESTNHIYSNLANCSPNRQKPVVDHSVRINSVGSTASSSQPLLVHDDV

[6] = target: Tyrosine-protein kinase Yes (Homo sapiens) (UniProt P07947); experiment: Inhibition of YES1 at 10 uM by HotSpot assay
[7] = target: Serine/threonine-protein kinase PAK 2 (Homo sapiens) (UniProt Q13177); experiment: Inhibition of PAK2 at 10 uM by HotSpot assay
Chain of Serine/threonine-protein kinase PAK 2 (Homo sapiens) (Q13177 whole entry): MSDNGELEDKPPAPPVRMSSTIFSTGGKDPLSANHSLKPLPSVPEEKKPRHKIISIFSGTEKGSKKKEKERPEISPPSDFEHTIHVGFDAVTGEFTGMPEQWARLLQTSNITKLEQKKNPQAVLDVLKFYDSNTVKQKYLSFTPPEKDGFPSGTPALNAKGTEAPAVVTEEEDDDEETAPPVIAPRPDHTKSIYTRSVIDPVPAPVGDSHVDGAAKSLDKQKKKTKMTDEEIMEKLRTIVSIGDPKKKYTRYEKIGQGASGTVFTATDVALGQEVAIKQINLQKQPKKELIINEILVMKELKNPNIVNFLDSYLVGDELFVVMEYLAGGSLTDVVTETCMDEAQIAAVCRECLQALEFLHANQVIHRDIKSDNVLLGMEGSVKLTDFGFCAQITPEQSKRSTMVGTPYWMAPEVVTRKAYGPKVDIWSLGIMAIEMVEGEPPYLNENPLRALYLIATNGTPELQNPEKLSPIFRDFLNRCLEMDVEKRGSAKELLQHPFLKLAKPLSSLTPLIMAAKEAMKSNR

[8] = target: Ribosomal protein S6 kinase beta-1 (Homo sapiens) (UniProt P23443); experiment: Inhibition of p70S6K1 at 10 uM by HotSpot assay
[9] = target: Inhibitor of nuclear factor kappa-B kinase subunit epsilon (Homo sapiens) (UniProt Q14164); experiment: Inhibition of IKKepsilon at 10 uM by HotSpot assay
[10] = target: Tyrosine-protein kinase Lyn (Homo sapiens) (UniProt P07948); experiment: Inhibition of LYN at 10 uM by HotSpot assay
Chain of Tyrosine-protein kinase Lyn (Homo sapiens) (P07948 2-512 limits assumed): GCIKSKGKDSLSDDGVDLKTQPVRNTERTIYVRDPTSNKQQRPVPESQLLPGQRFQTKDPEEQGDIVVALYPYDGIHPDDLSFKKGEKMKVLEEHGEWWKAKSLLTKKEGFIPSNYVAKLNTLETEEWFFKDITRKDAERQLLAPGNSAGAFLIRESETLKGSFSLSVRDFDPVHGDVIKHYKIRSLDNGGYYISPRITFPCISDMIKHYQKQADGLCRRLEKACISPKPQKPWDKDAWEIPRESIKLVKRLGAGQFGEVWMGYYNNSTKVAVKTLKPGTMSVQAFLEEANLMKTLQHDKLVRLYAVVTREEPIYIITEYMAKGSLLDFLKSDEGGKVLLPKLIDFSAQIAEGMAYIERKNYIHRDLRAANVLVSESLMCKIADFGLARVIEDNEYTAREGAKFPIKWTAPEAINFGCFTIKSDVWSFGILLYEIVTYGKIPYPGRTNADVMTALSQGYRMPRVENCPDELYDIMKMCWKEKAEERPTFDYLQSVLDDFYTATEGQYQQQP

[11] = target: Epidermal growth factor receptor (Homo sapiens) (UniProt P00533); experiment: Inhibition of EGFR at 10 uM by HotSpot assay
[12] = target: Tyrosine-protein kinase ABL1 (Homo sapiens) (UniProt P00519); experiment: Inhibition of ABL1 at 10 uM by HotSpot assay
[13] = target: Proto-oncogene tyrosine-protein kinase receptor Ret (Homo sapiens) (UniProt P07949); experiment: Inhibition of RET at 10 uM by HotSpot assay
[14] = target: Mitogen-activated protein kinase 14 (Homo sapiens) (UniProt Q16539); experiment: Inhibition of p38alpha at 10 uM by HotSpot assay
Chain of Mitogen-activated protein kinase 14 (Homo sapiens) (Q16539 whole entry): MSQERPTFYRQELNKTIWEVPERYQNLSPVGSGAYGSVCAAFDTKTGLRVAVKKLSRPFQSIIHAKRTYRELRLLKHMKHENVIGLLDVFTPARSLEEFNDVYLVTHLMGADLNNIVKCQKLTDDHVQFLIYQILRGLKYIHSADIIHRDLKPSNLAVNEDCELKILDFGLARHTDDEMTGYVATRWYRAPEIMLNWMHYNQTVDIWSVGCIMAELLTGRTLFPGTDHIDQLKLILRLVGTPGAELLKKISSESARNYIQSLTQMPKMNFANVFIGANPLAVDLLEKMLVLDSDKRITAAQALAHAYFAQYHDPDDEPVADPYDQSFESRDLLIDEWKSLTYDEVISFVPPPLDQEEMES

[15] = target: RAF proto-oncogene serine/threonine-protein kinase (Homo sapiens) (UniProt P04049); experiment: Inhibition of RAF1 at 10 uM by HotSpot assay
Chain of RAF proto-oncogene serine/threonine-protein kinase (Homo sapiens) (P04049 whole entry): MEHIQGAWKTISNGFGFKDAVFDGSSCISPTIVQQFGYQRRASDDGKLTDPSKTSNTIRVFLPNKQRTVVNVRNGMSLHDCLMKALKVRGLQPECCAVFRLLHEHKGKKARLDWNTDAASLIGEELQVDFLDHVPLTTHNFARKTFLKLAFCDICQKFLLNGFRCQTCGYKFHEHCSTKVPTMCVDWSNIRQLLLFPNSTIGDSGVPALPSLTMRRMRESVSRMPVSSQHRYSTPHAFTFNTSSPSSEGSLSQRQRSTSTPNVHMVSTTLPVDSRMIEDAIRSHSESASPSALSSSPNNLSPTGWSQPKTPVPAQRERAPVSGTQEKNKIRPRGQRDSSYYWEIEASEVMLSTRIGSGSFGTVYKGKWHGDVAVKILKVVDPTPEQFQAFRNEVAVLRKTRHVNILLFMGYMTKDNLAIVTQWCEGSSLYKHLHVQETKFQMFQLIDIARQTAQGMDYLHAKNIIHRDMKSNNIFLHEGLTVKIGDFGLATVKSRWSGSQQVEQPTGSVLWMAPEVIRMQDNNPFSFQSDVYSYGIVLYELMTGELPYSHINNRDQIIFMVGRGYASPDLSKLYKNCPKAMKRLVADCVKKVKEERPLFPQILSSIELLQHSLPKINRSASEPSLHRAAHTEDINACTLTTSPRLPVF

MCF7 [16] = experiment: Growth inhibition of human MCF7 cells after 48 hrs by sulforhodamine B assay; assay type: functional; conditions: MCF7, 48 h
How it was run: (§1)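 Cells grown in RPMI 1640 with 5% FBS and 2 mM L-glutamine, seeded at 5,000–40,000 cells/well according to doubling time. After 24 h, time-zero plates are TCA-fixed. Five concentrations (10-fold or ½log dilutions, DMSO stocks) are applied for 48 h at 37 °C, 5% CO₂. Cells are TCA-fixed, SRB-stained and read at 515 nm. IC₅₀ is taken from [(Ti−Tz)/(C−Tz)]×100 = 50.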

HCC 2998 [17] = experiment: Cytotoxicity against human HCC2998 cells assessed as cell growth at 1 uM after 48 hrs by sulforhodamine B assay; assay type: functional; conditions: HCC 2998, 48 h, read-out: Activity
CCRF-CEM [18] = experiment: Cytotoxicity against human CCRF-CEM cells assessed as cell growth at 0.001 uM after 48 hrs by sulforhodamine B assay; assay type: functional; conditions: read-out: Activity
HOP-92 [19] = experiment: Cytotoxicity against human HOP92 cells assessed as cell growth at 10 uM after 48 hrs by sulforhodamine B assay; assay type: functional; conditions: HOP-92, 48 h, read-out: Activity
HCC 2998 [20] = experiment: Cytotoxicity against human HCC2998 cells assessed as cell growth at 0.001 uM after 48 hrs by sulforhodamine B assay; assay type: functional; conditions: HCC 2998, 48 h, read-out: Activity
MCF7 [21] = experiment: Cytotoxicity against human MCF7 cells assessed as cell growth at 10 uM after 48 hrs by sulforhodamine B assay; assay type: functional; conditions: MCF7, 48 h, read-out: Activity
HOP-92 [22] = experiment: Cytotoxicity against human HOP92 cells assessed as cell growth at 0.01 uM after 48 hrs by sulforhodamine B assay; assay type: functional; conditions: HOP-92, 48 h, read-out: Activity
SK-MEL-28 = experiment: Cytotoxicity against human SK-MEL-28 cells assessed as cell growth at 1 uM after 48 hrs by sulforhodamine B assay; assay type: functional; conditions: SK-MEL-28, 48 h, read-out: Activity
SR [23] = experiment: Cytotoxicity against human SR cells assessed as cell growth at 1 uM after 48 hrs by sulforhodamine B assay; assay type: functional; conditions: read-out: Activity
CCRF-CEM [24] = experiment: Cytotoxicity against human CCRF-CEM cells assessed as cell growth at 1 uM after 48 hrs by sulforhodamine B assay; assay type: functional; conditions: read-out: Activity
[25] = Cytotoxicity against human RPMI8266 cells assessed as cell growth at 0.001 uM after 48 hrs by sulforhodamine B assay; assay type: functional; conditions: read-out: Activity
NCI-H226 = experiment: Growth inhibition of human NCI-H226 cells after 48 hrs by sulforhodamine B assay; assay type: functional; conditions: NCI-H226, 48 h; how it was run: as §1
HOP-92 [26] = experiment: Cytotoxicity against human HOP92 cells assessed as cell growth at 100 nM after 48 hrs by sulforhodamine B assay; assay type: functional; conditions: HOP-92, 48 h, read-out: Activity
SR [27] = experiment: Cytotoxicity against human SR cells assessed as cell growth at 10 uM after 48 hrs by sulforhodamine B assay; assay type: functional; conditions: read-out: Activity
MCF7 [28] = experiment: Cytotoxicity against human MCF7 cells assessed as cell growth at 1 uM after 48 hrs by sulforhodamine B assay; assay type: functional; conditions: MCF7, 48 h, read-out: Activity
PC-3 = experiment: Cytotoxicity against human PC3 cells assessed as cell growth at 1 uM after 48 hrs by sulforhodamine B assay; assay type: functional; conditions: PC-3, 48 h, read-out: Activity
HOP-62 = experiment: Cytotoxicity against human HOP62 cells assessed as cell growth at 0.001 uM after 48 hrs by sulforhodamine B assay; assay type: functional; conditions: HOP-62, 48 h, read-out: Activity
HCC 2998 [29] = experiment: Cytotoxicity against human HCC2998 cells assessed as cell growth at 10 uM after 48 hrs by sulforhodamine B assay; assay type: functional; conditions: HCC 2998, 48 h, read-out: Activity
HCC 2998 [30] = experiment: Cytotoxicity against human HCC2998 cells assessed as cell growth at 100 nM after 48 hrs by sulforhodamine B assay; assay type: functional; conditions: HCC 2998, 48 h, read-out: Activity
[31] = read-out: LC50 (the source's name)

Chain of RAC-alpha serine/threonine-protein kinase (Homo sapiens) (P31749 whole entry): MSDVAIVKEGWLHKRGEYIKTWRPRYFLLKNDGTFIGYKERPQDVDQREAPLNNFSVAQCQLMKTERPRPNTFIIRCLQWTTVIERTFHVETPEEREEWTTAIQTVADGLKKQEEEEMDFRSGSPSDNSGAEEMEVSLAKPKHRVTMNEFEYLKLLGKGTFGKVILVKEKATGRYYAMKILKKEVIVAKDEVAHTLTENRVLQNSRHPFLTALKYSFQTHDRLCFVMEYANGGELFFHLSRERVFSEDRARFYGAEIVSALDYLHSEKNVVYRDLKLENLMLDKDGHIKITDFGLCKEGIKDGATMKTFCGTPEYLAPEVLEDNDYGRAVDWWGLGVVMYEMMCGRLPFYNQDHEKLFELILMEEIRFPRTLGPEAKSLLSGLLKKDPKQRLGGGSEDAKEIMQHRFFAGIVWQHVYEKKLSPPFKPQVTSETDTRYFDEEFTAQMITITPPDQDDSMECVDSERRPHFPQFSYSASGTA

CC(=O)Nc1cccc(-c2ccc(-c3ccnc(NC(=O)Nc4cc(C(F)(F)F)cc(C(F)(F)F)c4)n3)cn2)c1.Cl
inhibition [1]: < 50%
inhibition [2]: < 50%
inhibition [3]: < 50%
inhibition [4]: < 50%
inhibition [5]: < 50%
inhibition [6]: < 50%
inhibition [7]: < 50%
inhibition [8]: < 50%
inhibition [9]: < 50%
inhibition [10]: < 50%
inhibition [11]: < 50%
inhibition [12]: 70%
inhibition [13]: < 50%
inhibition [14]: < 50%
inhibition [15]: < 50%

CC(=O)c1ccccc1-c1ccc(-c2ccnc(NC(=O)Nc3cc(N4CCOCC4)cc(C(F)(F)F)c3)n2)cn1
GI50 (MCF7 [16]): > 100 µM
TGI (MCF7 [16]): > 100 µM
CC50 (MCF7 [16]; [31]): > 100 µM
growth at 1 µM (HCC 2998 [17]): 114%
growth at 0.001 µM (CCRF-CEM [18]): 98%
growth at 10 µM (HOP-92 [19]): 20%
growth at 0.001 µM (HCC 2998 [20]): 110%
growth at 10 µM (MCF7 [21]): 70%
growth at 0.01 µM (HOP-92 [22]): 102%
growth at 1 µM (SK-MEL-28): 4%
growth at 1 µM (SR [23]): 78%
growth at 1 µM (CCRF-CEM [24]): 93%
growth at 0.001 µM [25]: 101%
GI50 (NCI-H226): > 100 µM
TGI (NCI-H226): > 100 µM
CC50 (NCI-H226; [31]): > 100 µM
growth at 0.1 µM (HOP-92 [26]): 91%
growth at 10 µM (SR [27]): 107%
growth at 1 µM (MCF7 [28]): 90%
growth at 1 µM (PC-3): 78%
growth at 0.001 µM (HOP-62): 103%
growth at 10 µM (HCC 2998 [29]): 135%
growth at 0.1 µM (HCC 2998 [30]): 117%
